These results are taken from ChEMBL document CHEMBL1932933, “A small chemical library of 2-aminoimidazole derivatives as BACE-1 inhibitors: Structure-based design, synthesis, and biological evaluation” (Eur J Med Chem, 2012).

The structures appear in SMILES notation.

Data set [1] addresses T1, Beta-secretase 1 (Homo sapiens, UniProt P56817). Kind of data set: Inhibition of BACE1 using methoxycoumarin-Ser-Glu-Val-Asn-Leu-Asp-Ala-Glu-Phe-Lys-dinitrophenyl as substrate preincubated 1 hr before substrate addition measured after 15 mins by FRET assay.
Data set [2] is described as follows: Inhibition of BACE1 in chicken primary telencephalon neurons assessed as reduction of amyloid beta38 secretion after 24 hrs by ELISA. Details: species or system Gallus gallus; call rule not given here. The procedure, abridged:
(§1)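 Aβ secretion from neurons after 24 h of inhibitor treatment. Data were corrected for mean neuron viability from an MTT reduction assay run after 24 h of treatment. Values are the mean of three independent experiments.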

Data set [3] is described as follows: Inhibition of BACE1 in chicken primary telencephalon neurons assessed as reduction of amyloid beta40 secretion after 24 hrs by ELISA. Details: species or system Gallus gallus. The procedure, abridged:
as §1

Data set [4] is described as follows: Inhibition of BACE1 in chicken primary telencephalon neurons assessed as reduction of amyloid beta42 secretion after 24 hrs by ELISA. Details: species or system Gallus gallus. In short, it runs like this:
as §1
(In general: ELISA stands for enzyme-linked immunosorbent assay.)

Data set [5] in a line: Cytotoxicity against chicken primary telencephalon neurons at 25 uM after 24 hrs by MTT assay. Set-up: species or system Gallus gallus. In general terms: Formazan colour is commonly taken as a measure of viable cells.
Data set [6] can be described thus: Permeability of the compound by PAMPA. The format is ADME. Conditions: read-out: permeability.
Data set [7] can be described thus: Cytotoxicity against chicken primary telencephalon neurons at 50 uM after 24 hrs by MTT assay. Set-up: species or system Gallus gallus.
The target in data set [8] is T1, Beta-secretase 1. Kind of data set: Inhibition of BACE1 using methoxycoumarin-Ser-Glu-Val-Asn-Leu-Asp-Ala-Glu-Phe-Lys-dinitrophenyl as substrate at 100 uM preincubated 1 hr before substrate addition measured after 15 mins by FRET assay.
A short description of data set [9]: Solubility of the compound. The format is physicochemical.
Setting [10] is: Gallus gallus, 24 h, read-out: IC50.

T1 sequence (P56817 whole entry): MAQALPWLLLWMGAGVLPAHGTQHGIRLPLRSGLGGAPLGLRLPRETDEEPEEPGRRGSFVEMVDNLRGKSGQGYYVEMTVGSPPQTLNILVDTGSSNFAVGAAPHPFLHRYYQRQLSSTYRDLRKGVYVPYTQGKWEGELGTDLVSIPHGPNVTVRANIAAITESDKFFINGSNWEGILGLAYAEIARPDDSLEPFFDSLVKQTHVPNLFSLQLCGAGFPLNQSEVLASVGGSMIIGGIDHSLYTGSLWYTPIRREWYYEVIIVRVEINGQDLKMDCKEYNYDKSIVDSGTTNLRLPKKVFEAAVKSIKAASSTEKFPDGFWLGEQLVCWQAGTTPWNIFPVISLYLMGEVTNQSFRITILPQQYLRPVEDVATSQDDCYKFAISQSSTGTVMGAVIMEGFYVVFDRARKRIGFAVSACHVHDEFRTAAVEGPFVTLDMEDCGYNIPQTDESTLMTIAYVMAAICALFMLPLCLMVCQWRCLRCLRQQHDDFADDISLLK

On to `COc1cc(OC)cc(-c2ccc(Cc3cn(Cc4ccc(F)cc4)c(N)n3)cc2)c1`, for which the IC50 on Beta-secretase 1 [1] was 7.4 µM; in [2] (setting [10]), 15 µM; in data set [3] (setting [10]), 23 µM; in data set [4] (setting [10]), 19 µM. Further, in data set [5], the Activity result is given as “Toxic”. Besides, the Papp in data set [6] turned out to be 4 ×10⁻⁶ cm/s.

Take `Cn1c(=O)c2c(ncn2C)n(C)c1=O` [CAFFEINE]: the Papp in data set [6] stood at 0.9 ×10⁻⁶ cm/s.

For the molecule `COc1cc(OC)cc(-c2ccc(Cc3cn(Cc4cc(F)cc(F)c4)c(N)n3)cc2)c1`, the IC50 against Beta-secretase 1 [1] worked out at 7.32 µM; in data set [2] (setting [10]), 33 µM; in data set [3] (setting [10]), 35 µM; in data set [4] (setting [10]), 27 µM. The Papp in data set [6] turned out to be 3.2 ×10⁻⁶ cm/s. Moreover, the Activity result in data set [7] is reported as “Toxic”.

As for `CN(C)CCCN1c2ccccc2Sc2ccccc21` [PROMAZINE], the Papp in [6] is 11.5 ×10⁻⁶ cm/s.

Turning to `CCn1cc(C(=O)O)c(=O)c2cc(F)c(N3CCNCC3)nc21` [ENOXACIN], the Papp in data set [6] is 0.3 ×10⁻⁶ cm/s.

Molecule `Nc1nc(Cc2ccccc2)cn1Cc1ccccc1` yielded an inhibition against Beta-secretase 1 [8] of 19.6%.

Turning to `Nc1nc(Cc2ccc(-c3cccc4oc5ccccc5c34)cc2)cn1Cc1ccccc1Cl`, the IC50 against Beta-secretase 1 [1] was 5.95 µM; in data set [2], “Not Active”; in data set [3] it was “Not Active”; in data set [4], “Not Active”. Also, in data set [6], the Papp turned out to be 4 ×10⁻⁶ cm/s.

Turning to `CN1C(C(=O)Nc2ccccn2)=C(O)c2ccccc2S1(=O)=O` [PIROXICAM], the Papp in [6] is 0.4 ×10⁻⁶ cm/s.

Turning to `Nc1nc(Cc2ccc(-c3ccc(C(F)(F)F)cc3)cc2)cn1Cc1cc(F)cc(F)c1`, the IC50 against Beta-secretase 1 [1] was 5.59 µM; in [2], “Not Active”; in [3], “Not Active”; in data set [4], “Not Active”. The solubility entry in data set [9] was “Insoluble”.

The term IC50 denotes the concentration at which inhibition is half-maximal. The inhibition is the percentage by which the read-out fell short of the control. Low readings indicate little suppression, high ones strong suppression.
